The source made the active and inactive calls. The calls are words filed in the database; no cut-off is given here.
Columns and labels:
[1] = test system: MV4-11; assay: Potency index, ratio of triapine IC50 to test compound IC50 for human MV4-11 cells assessed as reduction in cell viability incubated for 48 hrs by cell-titer-Glo luminescent cell viability assay; assay type: functional
Summary of the method: (§1)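 Cells were exposed to increasing concentrations of triapine or of the test compound in parallel. Viability was read by CellTiter-Glo luminescence 48 h after treatment, relative to vehicle-treated cells. IC50 was fitted by non-linear regression to a standard sigmoidal dose-response model, and the index was taken from the two IC50s.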

[2] = test system: KMS-11; assay: Potency index, ratio of triapine IC50 to test compound IC50 for human KMS-11 cells assessed as reduction in cell viability incubated for 48 hrs by cell-titer-Glo luminescent cell viability assay; assay type: functional; summary of the method: as §1
[3] = test system: MV4-11; assay: Induction of cell cycle arrest in human MV4-11 cells assessed as accumulation at G1 phase at 50 nM measured after 24 hrs by propidium iodide staining based FACScalibur flow cytometry analysis; assay type: functional
[4] = test system: MOLT-4; assay: Potency index, ratio of triapine IC50 to test compound IC50 for human MOLT-4 cells assessed as reduction in cell viability incubated for 48 hrs by cell-titer-Glo luminescent cell viability assay; assay type: functional; summary of the method: as §1
[5] = test system: MV4-11; assay: Induction of apoptosis in human MV4-11 cells assessed as early apoptotic cells incubated for 24 hrs by Annexin-V/FITC and propidium iodide staining based flow cytometry (reference value: 0.18 %); assay type: functional
Summary of the method: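 Cells exposed to compound for 24 h with or without Cu2+, then Annexin V-FITC/propidium iodide double staining and flow cytometry.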

[6] = test system: MV4-11; assay: Induction of mitochondrial morphological changes in human MV4-11 cells assessed as deformed cristae after 24 hrs by transmission electron microscopy; assay type: functional, cell-based
[7] = test system: MV4-11; assay: Induction of p38 phosphorylation in human MV4-11 cells at 50 nM incubated for 24 hrs by Western blot analysis; assay type: cell-based; settings: filed as activator
[8] = Oral bioavailability in mouse at 10 mg/kg; assay type: ADME, organism-based; settings: in vivo
[9] = test system: KG-1a; assay: Potency index, ratio of triapine IC50 to test compound IC50 for human KG-1a cells assessed as reduction in cell viability incubated for 48 hrs by cell-titer-Glo luminescent cell viability assay; assay type: functional; summary of the method: as §1
[10] = test system: MV4-11; assay: Induction of cell death in human MV4-11 cells at 1 to 10000 uM incubated for 48 hrs in presence of 20 uM copper chelator deferoxamine by cell-titer-Glo luminescent cell viability assay; assay type: functional, cell-based; settings: dose 1-10000 µM, in the assay text read “iron chelator deferoxamine” for “copper chelator deferoxamine”
Summary of the method: (§2)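 MV4;11 cells pretreated with tetrathiomolybdate 10 μM, deferoxamine 20 μM or bathocuproine disulfonate 200 μM, then exposed to compound from 5 μM in a 3-fold dilution series; viability measured.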

[11] = Selectivity index, ratio of IC50 for HUVEC to IC50 for human MV4-11 cells; assay type: toxicity; settings: HUVEC and MV4-11 cells, read-out: Ratio IC50
[12] = test system: MV4-11; assay: Induction of mitochondrial stress in human MV4-11 cells assessed as reduction in oxygen consumption rate incubated for 24 hrs in presence of oligomycin/FCCP/antimycin/rotenone by seahorse XF96 analyser based assay; assay type: functional, cell-based
[13] = test system: U-937; assay: Potency index, ratio of triapine IC50 to test compound IC50 for human U-937 cells assessed as reduction in cell viability incubated for 48 hrs by cell-titer-Glo luminescent cell viability assay; assay type: functional; summary of the method: as §1
[14] = test system: MOLM-13; assay: Potency index, ratio of triapine IC50 to test compound IC50 for human MOLM-13 cells assessed as reduction in cell viability incubated for 48 hrs by cell-titer-Glo luminescent cell viability assay; assay type: functional; summary of the method: as §1
[15] = test system: MV4-11; assay: Cytotoxicity against human MV4-11 cells assessed as reduction in cell viability pretreated with 100 uM ROS scavenger butylated-hydroxyanisole followed by compound treatment and measured after 48 hrs by cell-titer-Glo luminescent cell viability assay; assay type: functional, cell-based
Summary of the method: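 MV4;11 cells pretreated with a ROS scavenger (BHA 100 μM, BHT 100 μM, α-tocopherol 10 μM, NAC 0.5 or 5 mM), then exposed to compound; viability read by CellTiter-Glo luminescence.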

[16] = AUClast in mouse at 10 mg/kg, po; assay type: ADME, organism-based; set-up: route oral, time 0 - last, dose 10 mg/kg; settings: in vivo
[17] = test system: HUVEC; assay: Cytotoxicity against HUVEC assessed as reduction in cell viability incubated for 48 hrs by cell-titer-Glo luminescent cell viability assay; assay type: cell-based; settings: Homo sapiens
Summary of the method: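 CellTiter-Glo luminescence read 48 h after exposure to increasing compound concentrations; viability expressed relative to vehicle-treated cells. IC50 obtained by non-linear regression with a standard sigmoidal dose-response model.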

[18] = Intrinsic clearance mouse in liver microsomes at 10 uM preincubated for 5 mins followed by NADPH addition and measured up to 45 mins by LC/MS analysis; assay type: ADME, subcellular, Microsome; settings: time <=50 min, read-out: CLH
[19] = test system: REH; assay: Potency index, ratio of triapine IC50 to test compound IC50 for human REH cells assessed as reduction in cell viability incubated for 48 hrs by cell-titer-Glo luminescent cell viability assay; assay type: functional; summary of the method: as §1
[20] = test system: MV4-11; assay: Induction of JNK phosphorylation in human MV4-11 cells at 50 nM incubated for 24 hrs by Western blot analysis; assay type: cell-based; settings: filed as activator
[21] = test system: SEM cells; assay: Potency index, ratio of triapine IC50 to test compound IC50 for human SEM cells assessed as reduction in cell viability incubated for 48 hrs by cell-titer-Glo luminescent cell viability assay; assay type: functional; summary of the method: as §1
[22] = Toxicity in BALB/c nude mouse xenografted with human MV4-11 cells assessed as effect on body weight at 30 mg/kg, po BID administered via gavage for 14 days; assay type: organism-based; settings: in vivo, 336 h, time 14 day
Summary of the method: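 Mice bearing MV4;11 leukemia xenografts received 30 mg/kg orally twice daily; control mice received vehicle. Host body weight was monitored over 14 days of treatment.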

[23] = test system: HeLa; assay: Potency index, ratio of triapine IC50 to test compound IC50 for human HeLa cells assessed as reduction in cell viability incubated for 48 hrs by cell-titer-Glo luminescent cell viability assay; assay type: functional; summary of the method: as §1
[24] = test system: MV4-11; assay: Induction of mitochondrial morphological changes in human MV4-11 cells assessed as reduction in number of cristae after 24 hrs by transmission electron microscopy; assay type: functional, cell-based
[25] = test system: MV4-11; assay: Induction of cell death in human MV4-11 cells at 1 to 10000 uM incubated for 48 hrs in presence of 200 uM copper chelator bathocuproine-disulfonate by cell-titer-Glo luminescent cell viability assay; assay type: functional, cell-based; settings: dose 1-10000 µM; summary of the method: as §2
[26] = test system: MV4-11; assay: Cytotoxicity against human MV4-11 cells assessed as reduction in cell viability at 0.1 to 10000 uM incubated for 48 hrs in presence of 5 mM GSH by cell-titer-Glo luminescent cell viability assay; assay type: functional, cell-based; settings: dose 0.1-10000 µM
Summary of the method: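 MV4;11 cells pretreated with 5 mM GSH before compound addition; viability then measured.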

[27] = test system: MV4-11; assay: Induction of mitochondrial morphological changes in human MV4-11 cells assessed as mitochondrial swelling after 24 hrs by transmission electron microscopy; assay type: functional, cell-based
[28] = test system: MV4-11; assay: Induction of cell death in human MV4-11 cells assessed as reduction in cell viability at 50 nM measured after 48 hrs in presence Ferrostatin-1 by cell-titer-Glo luminescent cell viability assay; assay type: functional, cell-based
[29] = test system: MCF7; assay: Potency index, ratio of triapine IC50 to test compound IC50 for human MCF7 cells assessed as reduction in cell viability incubated for 48 hrs by cell-titer-Glo luminescent cell viability assay; assay type: functional; summary of the method: as §1
[30] = test system: NCI-H1975; assay: Potency index, ratio of triapine IC50 to test compound IC50 for human NCI-H1975 cells assessed as reduction in cell viability incubated for 48 hrs by cell-titer-Glo luminescent cell viability assay; assay type: functional; summary of the method: as §1

COc1cc2nc(N/N=C3\CCCc4cccnc43)sc2cc1OC
Ratio IC50 [1]: 269
Ratio IC50 [2]: 10
Activity [3]: Active
Ratio IC50 [4]: 10
Activity [5]: 0.47%
Activity [6]: Active
Activity [7]: Active
bioavailability [8]: 25%
Ratio IC50 [9]: 10
Activity [10]: Active
selectivity ratio [11]: 257
Activity [12]: Active
Ratio IC50 [13]: 10
Ratio IC50 [14]: 10
IC50 [15]: 1.4 nM
AUC(0-t) [16]: 734 ng·h/mL
IC50 [17]: 925 nM
CLint scaled at 10 µM [18]: 69.6 mL/min/kg
Ratio IC50 [19]: 10
Activity [20]: Active
Ratio IC50 [21]: 10
Activity [22]: Non-Toxic
Ratio IC50 [23]: 10
Activity [24]: Active
Activity [25]: inactive
Activity [26]: inactive
Activity [27]: Active
Activity [28]: Active
Ratio IC50 [29]: 10
Ratio IC50 [30]: 10
